According to ChEMBL document CHEMBL5653631, “A Potent and Selective ULK1 Inhibitor Suppresses Autophagy and Sensitizes Cancer Cells to Nutrient Stress” (iScience, 2018):

Columns and labels:
[1] = molecular target: Cyclin-dependent kinase 2 (Homo sapiens) (UniProt P24941); assay: Inhibition of human recombinant CDK2 at 500 nM in presence of ATP by radiometric assay relative to control
[2] = molecular target: Rho-associated protein kinase 2 (Homo sapiens) (UniProt O75116); assay: Inhibition of human recombinant ROCK2 at 500 nM related to control ULK1
[3] = molecular target: T1, Tyrosine-protein kinase TXK (Homo sapiens) (UniProt P42681); assay: Inhibition of human recombinant TXK at 15 nM in presence of ATP by radiometric assay relative to control
T1 sequence (whole entry): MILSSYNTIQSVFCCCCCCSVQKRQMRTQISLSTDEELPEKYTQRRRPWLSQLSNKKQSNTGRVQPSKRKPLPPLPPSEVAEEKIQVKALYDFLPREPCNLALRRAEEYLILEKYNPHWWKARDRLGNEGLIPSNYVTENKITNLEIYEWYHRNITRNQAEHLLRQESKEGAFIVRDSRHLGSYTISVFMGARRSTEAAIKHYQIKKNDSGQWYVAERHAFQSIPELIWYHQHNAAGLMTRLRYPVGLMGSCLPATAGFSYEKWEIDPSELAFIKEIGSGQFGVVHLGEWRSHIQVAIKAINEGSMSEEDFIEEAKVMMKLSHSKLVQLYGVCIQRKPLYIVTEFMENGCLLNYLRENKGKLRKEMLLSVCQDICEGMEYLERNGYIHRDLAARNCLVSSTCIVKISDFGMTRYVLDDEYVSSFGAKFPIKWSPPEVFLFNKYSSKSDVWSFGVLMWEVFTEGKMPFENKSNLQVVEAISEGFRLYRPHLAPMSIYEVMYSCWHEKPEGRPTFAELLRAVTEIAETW

[4] = molecular target: Serine/threonine-protein kinase 33 (Homo sapiens) (UniProt Q9BYT3); assay: Inhibition of human recombinant STK33 at 15 nM related to control ULK1
[5] = molecular target: Eukaryotic translation initiation factor 2-alpha kinase 1 (Homo sapiens) (UniProt Q9BQI3); assay: Inhibition of human recombinant HRI at 15 nM related to control ULK1
[6] = molecular target: Cyclin-dependent kinase-like 3 (Homo sapiens) (UniProt Q8IVW4); assay: Inhibition of human recombinant CDKL3 at 15 nM related to control ULK1
[7] = molecular target: T2, Eukaryotic elongation factor 2 kinase (Homo sapiens) (UniProt O00418); assay: Inhibition of human recombinant eEF2K at 15 nM in presence of ATP by radiometric assay relative to control
T2 sequence (whole entry): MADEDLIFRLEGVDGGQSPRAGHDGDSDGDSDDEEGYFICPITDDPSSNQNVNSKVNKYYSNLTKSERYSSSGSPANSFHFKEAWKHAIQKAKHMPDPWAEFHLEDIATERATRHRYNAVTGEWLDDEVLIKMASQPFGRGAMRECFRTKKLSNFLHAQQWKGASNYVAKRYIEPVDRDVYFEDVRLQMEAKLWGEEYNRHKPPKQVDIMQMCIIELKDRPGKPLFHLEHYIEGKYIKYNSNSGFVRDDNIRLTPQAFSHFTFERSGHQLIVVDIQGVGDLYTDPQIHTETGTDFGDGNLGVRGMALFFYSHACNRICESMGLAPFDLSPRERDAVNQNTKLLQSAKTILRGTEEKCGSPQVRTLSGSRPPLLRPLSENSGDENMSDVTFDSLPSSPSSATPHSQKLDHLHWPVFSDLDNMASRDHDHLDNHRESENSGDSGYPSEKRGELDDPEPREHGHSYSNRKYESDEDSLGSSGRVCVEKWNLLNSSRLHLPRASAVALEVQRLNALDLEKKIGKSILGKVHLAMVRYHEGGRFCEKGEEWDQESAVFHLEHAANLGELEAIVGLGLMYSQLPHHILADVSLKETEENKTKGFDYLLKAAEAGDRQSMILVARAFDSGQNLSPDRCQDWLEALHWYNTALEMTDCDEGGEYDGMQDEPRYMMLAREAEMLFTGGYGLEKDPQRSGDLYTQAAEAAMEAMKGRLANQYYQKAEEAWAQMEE

[8] = molecular target: Activin receptor type-1-like (Homo sapiens) (UniProt P37023); assay: Inhibition of human recombinant ALK1 at 15 nM in presence of ATP by radiometric assay relative to control
Summary of the method: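 Panel of 327 recombinant human kinases, each assayed in vitro by radiometric activity assay in duplicate at a single inhibitor concentration per compound, chosen with reference to its ULK1 inhibition. Activity remaining was expressed as percent of vehicle control, and percent inhibition was calculated as 100 minus percent activity remaining.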

[9] = molecular target: T3, Serine/threonine-protein kinase D3 (Homo sapiens) (UniProt O94806); assay: Inhibition of human recombinant PKD3 at 15 nM in presence of ATP by radiometric assay relative to control
T3 sequence (whole entry): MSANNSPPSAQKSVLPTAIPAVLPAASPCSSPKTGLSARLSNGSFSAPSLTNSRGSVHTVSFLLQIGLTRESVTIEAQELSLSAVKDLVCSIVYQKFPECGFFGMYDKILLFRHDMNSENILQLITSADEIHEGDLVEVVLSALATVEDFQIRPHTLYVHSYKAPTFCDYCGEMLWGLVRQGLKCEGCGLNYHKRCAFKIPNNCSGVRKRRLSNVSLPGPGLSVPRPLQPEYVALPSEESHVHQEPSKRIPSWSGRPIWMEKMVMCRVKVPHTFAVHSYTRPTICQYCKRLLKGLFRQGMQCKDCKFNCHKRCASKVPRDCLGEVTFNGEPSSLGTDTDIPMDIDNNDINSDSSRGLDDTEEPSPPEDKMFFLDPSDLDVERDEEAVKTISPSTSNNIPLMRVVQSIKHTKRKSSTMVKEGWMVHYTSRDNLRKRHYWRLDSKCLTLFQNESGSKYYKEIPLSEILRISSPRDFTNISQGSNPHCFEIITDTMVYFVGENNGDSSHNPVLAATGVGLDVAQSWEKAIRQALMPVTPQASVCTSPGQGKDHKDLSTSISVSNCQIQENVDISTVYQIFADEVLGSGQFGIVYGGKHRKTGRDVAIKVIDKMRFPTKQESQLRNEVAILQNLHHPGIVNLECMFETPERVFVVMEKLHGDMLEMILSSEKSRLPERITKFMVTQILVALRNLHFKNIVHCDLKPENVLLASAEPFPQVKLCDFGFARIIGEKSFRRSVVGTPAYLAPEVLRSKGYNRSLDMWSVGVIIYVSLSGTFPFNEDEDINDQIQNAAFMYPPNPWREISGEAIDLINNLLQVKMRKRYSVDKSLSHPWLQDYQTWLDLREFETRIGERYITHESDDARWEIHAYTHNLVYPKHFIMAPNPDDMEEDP

Sequence of Rho-associated protein kinase 2 (Homo sapiens) (O75116 whole entry, looked up): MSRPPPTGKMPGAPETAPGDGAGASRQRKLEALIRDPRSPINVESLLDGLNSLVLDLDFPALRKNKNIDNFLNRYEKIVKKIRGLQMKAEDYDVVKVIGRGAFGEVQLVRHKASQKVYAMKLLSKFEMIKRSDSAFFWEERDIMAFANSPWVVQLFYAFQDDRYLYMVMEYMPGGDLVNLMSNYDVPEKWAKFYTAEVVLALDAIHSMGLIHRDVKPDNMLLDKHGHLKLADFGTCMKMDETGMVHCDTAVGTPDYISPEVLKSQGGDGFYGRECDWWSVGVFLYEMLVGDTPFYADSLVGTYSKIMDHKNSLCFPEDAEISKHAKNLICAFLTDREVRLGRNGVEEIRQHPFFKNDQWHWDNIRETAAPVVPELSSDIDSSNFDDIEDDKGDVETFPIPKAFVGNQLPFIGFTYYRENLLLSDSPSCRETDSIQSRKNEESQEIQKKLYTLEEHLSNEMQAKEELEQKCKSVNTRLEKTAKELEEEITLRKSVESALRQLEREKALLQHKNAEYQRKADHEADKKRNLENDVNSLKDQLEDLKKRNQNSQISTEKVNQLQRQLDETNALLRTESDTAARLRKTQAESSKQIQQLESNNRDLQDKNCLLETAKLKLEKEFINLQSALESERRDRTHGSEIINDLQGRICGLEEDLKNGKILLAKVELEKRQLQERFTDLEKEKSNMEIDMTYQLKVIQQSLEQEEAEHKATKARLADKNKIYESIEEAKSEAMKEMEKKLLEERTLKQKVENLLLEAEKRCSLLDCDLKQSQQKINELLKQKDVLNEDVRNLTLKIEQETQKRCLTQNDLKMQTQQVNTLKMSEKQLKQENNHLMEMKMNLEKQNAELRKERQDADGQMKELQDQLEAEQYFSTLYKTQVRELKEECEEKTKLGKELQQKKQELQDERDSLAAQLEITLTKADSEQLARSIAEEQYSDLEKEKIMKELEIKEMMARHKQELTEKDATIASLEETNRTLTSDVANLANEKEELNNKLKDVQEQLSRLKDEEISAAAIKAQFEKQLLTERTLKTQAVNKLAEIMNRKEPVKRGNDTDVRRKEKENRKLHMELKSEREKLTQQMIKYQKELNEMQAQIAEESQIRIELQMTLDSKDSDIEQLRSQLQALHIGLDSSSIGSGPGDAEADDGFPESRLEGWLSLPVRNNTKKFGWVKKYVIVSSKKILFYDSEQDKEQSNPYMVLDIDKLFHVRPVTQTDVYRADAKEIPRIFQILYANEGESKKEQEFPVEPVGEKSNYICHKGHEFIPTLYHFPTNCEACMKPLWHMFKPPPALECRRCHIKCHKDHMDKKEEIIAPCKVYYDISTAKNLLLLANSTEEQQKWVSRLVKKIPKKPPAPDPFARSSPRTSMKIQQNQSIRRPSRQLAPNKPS
Sequence of Cyclin-dependent kinase-like 3 (Homo sapiens) (Q8IVW4 whole entry, looked up): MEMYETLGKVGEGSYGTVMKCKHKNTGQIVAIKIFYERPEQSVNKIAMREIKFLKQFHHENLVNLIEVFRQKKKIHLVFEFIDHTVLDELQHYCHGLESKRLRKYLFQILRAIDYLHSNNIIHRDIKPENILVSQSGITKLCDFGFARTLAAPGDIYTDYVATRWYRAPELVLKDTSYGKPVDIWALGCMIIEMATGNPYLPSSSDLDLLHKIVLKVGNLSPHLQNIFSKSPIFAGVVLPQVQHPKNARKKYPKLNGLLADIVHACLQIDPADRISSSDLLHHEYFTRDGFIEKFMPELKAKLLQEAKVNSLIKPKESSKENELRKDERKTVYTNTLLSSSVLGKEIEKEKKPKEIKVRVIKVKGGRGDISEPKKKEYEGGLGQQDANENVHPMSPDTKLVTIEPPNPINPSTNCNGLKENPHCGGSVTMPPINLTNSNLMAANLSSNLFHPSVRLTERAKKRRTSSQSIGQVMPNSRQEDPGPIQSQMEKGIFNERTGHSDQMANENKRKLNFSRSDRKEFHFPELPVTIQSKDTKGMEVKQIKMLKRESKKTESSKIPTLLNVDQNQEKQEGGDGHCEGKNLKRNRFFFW
Sequence of Serine/threonine-protein kinase 33 (Homo sapiens) (Q9BYT3 whole entry, looked up): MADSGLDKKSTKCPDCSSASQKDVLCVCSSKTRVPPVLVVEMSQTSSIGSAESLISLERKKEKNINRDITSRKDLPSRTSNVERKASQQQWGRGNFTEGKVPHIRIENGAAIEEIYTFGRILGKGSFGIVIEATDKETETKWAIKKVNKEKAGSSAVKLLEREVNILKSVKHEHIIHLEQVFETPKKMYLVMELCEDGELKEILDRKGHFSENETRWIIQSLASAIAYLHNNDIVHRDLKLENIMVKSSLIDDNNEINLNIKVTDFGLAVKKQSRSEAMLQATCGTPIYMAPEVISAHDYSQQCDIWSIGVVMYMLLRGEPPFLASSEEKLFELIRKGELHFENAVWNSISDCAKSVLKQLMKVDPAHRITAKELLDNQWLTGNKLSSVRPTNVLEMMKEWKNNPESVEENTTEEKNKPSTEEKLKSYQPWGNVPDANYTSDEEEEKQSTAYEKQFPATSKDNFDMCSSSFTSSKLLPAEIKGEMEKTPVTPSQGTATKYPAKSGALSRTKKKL
Sequence of Activin receptor type-1-like (Homo sapiens) (P37023 whole entry): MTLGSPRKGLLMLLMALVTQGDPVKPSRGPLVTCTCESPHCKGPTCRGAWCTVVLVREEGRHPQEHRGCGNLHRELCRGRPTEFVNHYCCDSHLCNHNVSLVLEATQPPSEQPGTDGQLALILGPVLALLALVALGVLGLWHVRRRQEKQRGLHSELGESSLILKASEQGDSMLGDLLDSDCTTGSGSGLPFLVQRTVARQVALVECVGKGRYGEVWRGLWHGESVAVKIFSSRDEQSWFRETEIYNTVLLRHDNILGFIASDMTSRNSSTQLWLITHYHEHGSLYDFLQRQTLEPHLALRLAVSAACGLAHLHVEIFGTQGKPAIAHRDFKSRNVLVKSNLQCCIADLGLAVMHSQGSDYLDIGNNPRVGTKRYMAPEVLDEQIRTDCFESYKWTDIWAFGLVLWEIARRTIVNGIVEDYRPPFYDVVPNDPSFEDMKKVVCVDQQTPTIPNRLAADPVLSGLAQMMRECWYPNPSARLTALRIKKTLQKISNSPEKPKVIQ
Sequence of Eukaryotic translation initiation factor 2-alpha kinase 1 (Homo sapiens) (Q9BQI3 whole entry): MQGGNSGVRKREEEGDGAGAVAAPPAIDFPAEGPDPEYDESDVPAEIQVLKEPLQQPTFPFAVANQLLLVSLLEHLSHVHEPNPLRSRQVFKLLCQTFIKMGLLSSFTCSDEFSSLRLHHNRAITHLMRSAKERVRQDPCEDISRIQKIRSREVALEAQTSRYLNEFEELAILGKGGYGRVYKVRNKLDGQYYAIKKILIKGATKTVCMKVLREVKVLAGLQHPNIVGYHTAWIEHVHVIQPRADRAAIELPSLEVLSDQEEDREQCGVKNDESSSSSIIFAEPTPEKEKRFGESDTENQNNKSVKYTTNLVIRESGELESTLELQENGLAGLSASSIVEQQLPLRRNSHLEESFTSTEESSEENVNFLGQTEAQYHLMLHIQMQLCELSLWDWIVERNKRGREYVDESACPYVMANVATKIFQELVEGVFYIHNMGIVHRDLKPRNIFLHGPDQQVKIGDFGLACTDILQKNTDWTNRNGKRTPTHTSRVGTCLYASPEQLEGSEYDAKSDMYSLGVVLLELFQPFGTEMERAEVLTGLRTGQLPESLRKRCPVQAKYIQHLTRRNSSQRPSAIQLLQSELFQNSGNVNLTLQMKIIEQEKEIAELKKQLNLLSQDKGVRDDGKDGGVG

Row | inhibition [1] [%] | fold change (FC) [2] | inhibition [3] [%] | fold change (FC) [4] | fold change (FC) [5] | fold change (FC) [6] | inhibition [7] [%] | inhibition [8] [%] | inhibition [9] [%] | SMILES
1 | 4 | 0 |  |  |  |  |  |  |  | CNC(=O)c1ccccc1Oc1nc(Nc2cc(OC)c(OC)c(OC)c2)ncc1Br
2 |  |  | 59 | 0.18 | 0 | 0.39 | 10 | 7 | 7 | CC(C)[C@H](NC(=O)c1cc(-c2cnn3cc(-c4ccc(OCCN5CCCCC5)cc4)cnc23)cs1)C(F)(F)F
